AHR act = activates the human aryl hydrocarbon receptor; P35869; AHR-responsive luciferase reporter cells, luminescence; activation, % at 5 µM; 2.5% of 320,000 active; in the data active = activation above about 47%;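 also: 0% = vehicle wells and 100% = reference agonist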
Target sequence (P35869 whole entry, looked up): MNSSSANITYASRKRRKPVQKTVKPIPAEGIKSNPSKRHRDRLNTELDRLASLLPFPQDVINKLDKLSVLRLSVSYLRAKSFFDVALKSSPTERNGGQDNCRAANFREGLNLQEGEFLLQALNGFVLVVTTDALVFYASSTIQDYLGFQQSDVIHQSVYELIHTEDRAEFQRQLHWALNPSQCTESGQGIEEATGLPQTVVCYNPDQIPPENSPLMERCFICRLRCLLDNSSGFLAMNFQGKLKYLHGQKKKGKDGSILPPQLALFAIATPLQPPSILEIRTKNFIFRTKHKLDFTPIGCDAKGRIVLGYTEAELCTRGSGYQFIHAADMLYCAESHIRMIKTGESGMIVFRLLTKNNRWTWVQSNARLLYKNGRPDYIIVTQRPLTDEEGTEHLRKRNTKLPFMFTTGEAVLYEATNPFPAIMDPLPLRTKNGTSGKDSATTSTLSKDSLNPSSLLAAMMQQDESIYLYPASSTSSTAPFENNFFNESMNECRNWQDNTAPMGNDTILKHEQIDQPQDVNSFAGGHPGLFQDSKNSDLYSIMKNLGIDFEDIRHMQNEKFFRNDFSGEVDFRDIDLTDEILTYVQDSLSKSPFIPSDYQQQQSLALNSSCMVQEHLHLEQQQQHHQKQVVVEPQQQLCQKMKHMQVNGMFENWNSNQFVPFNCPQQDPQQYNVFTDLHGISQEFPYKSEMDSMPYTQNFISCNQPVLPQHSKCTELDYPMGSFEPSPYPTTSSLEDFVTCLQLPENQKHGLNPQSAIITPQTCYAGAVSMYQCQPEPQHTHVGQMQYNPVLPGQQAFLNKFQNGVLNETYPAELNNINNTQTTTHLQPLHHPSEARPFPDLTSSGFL
MC4R antagonist = blocks human MC4R cAMP signaling | 0.48% of 360,000 active | MC4R-expressing cells, MTII-stimulated cAMP, LANCE TR-FRET | inhibition, % at 6.5 µM | P32245;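 active = inhibition above its plate's cutoff, the mean of tested wells on that plate plus 3 SD, cut at about 29% in these data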;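 also: 0% = Melanotan II alone and 100% = Melanotan II plus saturating MCL0020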
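material = U2OS cells stably expressing human melanocortin 4 receptor (MC4R) | also added = Melanotan II challenge | dosing = single nominal compound dose of 6.5 µM | detection = TR-FRET with Eu-cAMP and labeled anti-cAMP, 671 nm | replication = singlicate | timing = compound 30 min, challenge 1 h, detection 1 h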
MC4R ag barr = activates human MC4R beta-arrestin recruitment. U2OS MC4R beta-arrestin complementation, luminescence; percent of melanotan II response, DMSO zero. activation, % at 8.9 µM. 0.98% of 360,000 active. AID 540308;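 active = activation above a per-plate cutoff, the mean activation of sample wells on that plate plus 3 SD, cut at about 8% in these data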
HTR2A ag = mouse HTR2A agonism via beta-arrestin recruitment; AID 624169; CHO-K1 mHTR2A beta-arrestin complementation, luminescence; percent of 30 µM serotonin response; 0.66% of 360,000 active; activation, % at 7.6 µM;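 active = activation above a run cutoff, the mean activation of all tested compounds plus 3 SD, cut at about 14% in these data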;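 also: 0% = plate median of compound wells and 100% = 30 µM serotonin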
GAA850 FXN act = activators of GAA850 frataxin (FXN) promoter | activation, % at 6 µM | AID 540364 | 0.56% of 360,000 active | HEK293 lucGAA850 FXN promoter luciferase reporter, 24 h; percent of 10 µM SAHA response;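 active = activation above the average of all compounds screened plus 3 SD, cutoff fixed separately per campaign, cut at about 7.5% in these data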;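 also: 0% = DMSO wells and 100% = 10 µM SAHA wells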
* = called active by the depositor; . = not tested or not shown. The list is not random: actives were taken first. Their share in the collection is about 4.7%.

SMILES	AHR act	MC4R antagonist	MC4R ag barr	HTR2A ag	GAA850 FXN act
CCn1ncc(Br)c1C(=O)Nc1ccccc1OC	49*	3	0	6	-1
COC(=O)C1=CO[C@@H](O[C@@H]2O[C@H](CO)[C@@H](O)[C@H](O)[C@H]2O)C2C1CC(O)O[C@H]2C (some centres undefined)	1	7	0	6	1
COc1ccccc1OCC(=O)/C=C1/N(C)c2ccccc2C1(C)C	16	12	4	-6	-4
CC1=NN(C(N)=S)C(=O)C1N=Nc1ccccc1 (centres undefined)	70*	-3	-2	4	1
COc1ccc(C)cc1NC(=O)COC(=O)c1ccc2ccccc2n1	23	-2	-4	10	2
CCOc1ncccc1C(=O)Nc1ncc(C)s1	4	4	-2	-1	2
C#CCOCCOCCOCCNc1nc(N2CCN(C(=O)[C@H](CCC(=O)O)n3cc([C@@H](N)[C@H](C)CC)nn3)CC2)nc(N2CCN(C(=O)[C@H](CCCCN)n3cc([C@@H](N)CC(N)=O)nn3)CC2)n1	1	3	-2	-2	3
CC(C)Cc1nnc(NC(=O)c2ccc(-n3cncn3)c([N+](=O)[O-])c2)s1	.	5	-1	1	0
Cc1ccccc1S(=O)(=O)NC(=O)C1(C)CCN1C(=O)COc1ccc(Cl)cc1 (centres undefined)	.	-4	0	4	1
CCOC(=O)[C@]12CCCC=C1N(Cc1ccc3c(c1)OCO3)C(=O)[C@H](CC(=O)N1CCCCC1)C2	.	.	.	-2	.
CCCC(C(=O)Nc1ccc2c(C)cc(=O)oc2c1)c1ccccc1 (centres undefined)	-8	-3	2	1	2
Cc1nn(CC(=O)Nc2ccc(N3CCOCC3)cc2)c(C)c1Cl	2	-1	-3	-6	-1
CCc1nnc(NC(=O)c2sc3nc4c(cc3c2N)CCCCCC4)s1	50*	-3	-1	7	3
C/C(CCc1oc2ccc(Br)cc2c1-c1ccc(C)o1)=N/O	56*	11	-3	0	2
O=C(Nc1nccs1)c1cncc(Br)c1	56*	-4	-2	-3	3
Cc1cc(C)n(-c2nc(-c3ccc(Cl)cc3)cs2)n1	60*	6	7	2	3
Cc1ccc(N=Nc2ccc3ccccc3c2O)cc1	53*	16	-2	6	-6
C/C(=N\NC(=O)c1nnn(-c2nonc2N)c1-c1cccs1)c1cccnc1	63*	9	-5	-7	-1
C=CCC[C@@H](Cc1ccc(F)cc1)C(=O)OC[C@@H](Cc1ccccc1)NC(=O)[C@@H](CC=C)CC(=O)N[C@@H](CO)Cc1ccccc1	-1	8	2	6	-5
CC1=CC2C(C(O)CC3(C)C2CC(C)C32OCOC23COCO3)C2(C)C/C(=C\O)C(=O)C=C12 (centres undefined)	.	26	29*	3	-3
COCC(=O)N1C[C@H](C)[C@H](OC)CN(C)C(=O)c2cc(NC(=O)Nc3cccc(F)c3)ccc2OC[C@@H]1C	.	.	.	0	.
O=C(CCl)N(c1ccccc1)c1c[nH]c2ccccc12	12	6	19*	-1	-11
COc1ccc(-c2cc(NC=O)c3ncc(-c4cccc(OC)c4)n3c2)cc1	.	-6	3	-8	-4
Cc1c(C(=O)N2CCC(C)(C(=O)NS(=O)(=O)C3CC3)C2)oc2ccccc12 (centres undefined)	.	-6	2	10	1
O=C(O)c1ccc(NC(C(=O)c2ccccc2)c2ccccc2)cc1 (centres undefined)	.	0	1	0	2
SMILES	AHR act	MC4R antagonist	MC4R ag barr	HTR2A ag	GAA850 FXN act
COc1ccc(CCNC(=O)c2[nH]c(C)c(C(C)=O)c2C)cc1OC	74*	4	1	3	-1
CCCn1nc(NC(=O)CC(C)C)c2cc3ccccc3nc21	78*	-3	-1	2	0
C(=N\Nc1nc(Nc2ccccc2)nc(Nc2ccccc2)n1)/c1cccnc1	142*	14	-1	-7	-5
O=C(N/N=C/c1cccc2ccccc12)c1cc2ccccc2o1	.	-5	4	-4	-2
CCc1ccc(NC(=O)Cn2c(SC)nc3ccccc32)cc1	78*	1	0	-1	-1
CCCCN(CC)c1nc(-c2ccncc2)nc2ccccc12	73*	1	0	2	4
Cc1ccc(NC(=O)c2sc(N)nc2-c2ccccc2)cc1C	35	2	0	-6	2
CCc1cc(C(=O)N(C)CC(=O)Nc2c(Cl)cccc2Cl)sc1C	2	2	-2	12	2
CC(C)Cn1c(N)c(C(=O)COC(=O)c2ccc(Br)cc2)c(=O)n(C)c1=O	0	12	-1	6	1
CN(c1ccc(-c2csc(NC(=O)CCCc3nc4ccccc4c(=O)[nH]3)n2)cc1)S(C)(=O)=O	.	10	-1	7	-2
COc1cc(OC)cc(-c2noc([C@@H]3O[C@H](CO)[C@@H](O)[C@H]3O)n2)c1	.	4	-2	-2	-1
COc1cccc(-c2nc3ccccc3s2)c1O	16	13	0	-3	7
Cc1ccc(/C=N/NC(=O)c2cccnc2)o1	72*	16	-1	2	-1
CC1(C)C[C@H]2C3=CCC4[C@@]5(C)CC[C@H](O)[C@](C)(CO)C5CC[C@@]4(C)[C@]3(C)C[C@H]3O[C@@H]1[C@H](O)[C@]32CO (some centres undefined)	0	8	7	0	1
COc1ccc(C(=O)Nc2nnc(-c3cccs3)s2)cc1	67*	-9	0	-2	1
Cc1ccc(Cl)cc1NC(=S)N/N=C/c1cccc2ccccc12	55*	-24	-3	2	-2
Cc1cc(NC(=O)Nc2ccc(F)c(Cl)c2)no1	1	-10	0	-1	1
CCOc1ccc(N(CC(=O)NCc2ccc(F)cc2)C(=O)c2snc(C(N)=O)c2N)cc1	1	10	13*	-7	-2
Cc1ccc(C)c(NS(=O)(=O)c2ccc3c(c2)Cc2cc(S(=O)(=O)Nc4cc(C)ccc4C)ccc2-3)c1	1	9	8.8*	-8	4
Cc1nc2c(-c3ccc(Cl)cc3)c(C)[nH]n2c(=O)c1Cc1ccccc1	5	-1	-4	5	-5
Cc1cc(C)n2nc(C)c(-c3ccc(Cl)cc3)c2n1	6	-21	-2	-8	2
N#Cc1ccccc1NC(=O)CNc1ccc(Cl)c(C(F)(F)F)c1	65*	1	0	1	0
Cc1oc(-c2cc(F)ccc2F)nc1CN1CCN(c2cnccn2)CC1	54*	-1	-5	-1	-1
COCCNc1ncnc2c1[nH]c1ccccc12	74*	17	1	0	1
O=c1[nH]c(SCc2nc3c(cnn3-c3ccccc3)c(=O)[nH]2)nc2ccccc12	.	2	1	2	-5
SMILES	AHR act	MC4R antagonist	MC4R ag barr	HTR2A ag	GAA850 FXN act
O=C(c1ccccc1-c1nc(-c2ccc(F)cc2)no1)N1CCCC1	50*	18	0	-1	0
COc1ccc(OCC(=O)Nc2ccc(C(=O)Nc3ccccc3C(=O)O)cc2)cc1	4	-2	-2	7	0
O=C(COc1cccc(F)c1)Nc1nc(-c2ccncc2)cs1	10	11	-1	1	0
O=C(NCc1cccc(OC(F)(F)F)c1)C1CCC(=O)N(Cc2cccc(F)c2)C1 (centres undefined)	0	14	0	1	0
CS(=O)(=O)/C(C#N)=C/c1cccn1S(=O)(=O)c1cccc2ccccc12	.	16	2	4	0
COc1cccc2cc(-c3nc4ccccc4[nH]3)c(=O)oc12	72*	0	0	0	6

Source: PubChem BioAssay (The Scripps Research Institute Molecular Screening Center)
